The source of these data is ChEMBL document CHEMBL2034924, “Optimization of a Potent, Orally Active S1P1 Agonist Containing a Quinolinone Core” (ACS Med Chem Lett, 2012).

The structures appear in SMILES notation. Values after ≈ are worked out from the molar mass of the structure shown.

Data set [1] concerns the target T1, Sphingosine 1-phosphate receptor 1 (Homo sapiens, UniProt P21453). Briefly: Agonist activity at human S1P1 receptor expressed in human U2OS cells co-expressing eGFP assessed as receptor internalization after 1 hr relative to 1-(4-(6-benzylbenzofuran-2-yl)-3-fluorobenzyl)azetidine-3-carboxylic acid. In kind it is functional, cell-based.
Data set [2] has as its target T1, Sphingosine 1-phosphate receptor 1. Kind of data set: Agonist activity at human S1P1 receptor expressed in human U2OS cells co-expressing eGFP assessed as receptor internalization after 1 hr. Type of data set: functional, cell-based. The gist of the method:
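U2OS cells expressing an hS1P1-GFP fusion protein; the read-out was receptor internalization. EC50 is the molar concentration giving a half-maximal response.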

Data set [3] has as its target T2, Sphingosine 1-phosphate receptor 3 (Homo sapiens, UniProt Q99500). Kind of data set: Agonist activity at human S1P3 receptor expressed in CHO cells coexpressing Gq/i5 G-protein assessed as Ca2+ mobilization after 60 to 90 mins by FLIPR assay. Type of data set: functional, cell-based. In a few lines:
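Ca2+ mobilization in CHO-K1 cells transfected with hS1P3/Gq/i5. EC50 is the molar concentration giving a half-maximal response.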
(In general: Calcium flux is commonly read through the fluorescence of an indicator in the cells.)

Data set [4] concerns the target T2, Sphingosine 1-phosphate receptor 3. Briefly: Agonist activity at human S1P3 receptor expressed in CHO cells coexpressing Gq/i5 G-protein assessed as Ca2+ mobilization after 60 to 90 mins by FLIPR assay relative to 0.2 uM S1P.
The target is the same in data set [5]. Kind of data set: Agonist activity at human S1P3 receptor expressed in CHO cells coexpressing Gq/i5 G-protein assessed as Ca2+ mobilization at 25 uM after 60 to 90 mins by FLIPR assay. In kind it is functional, cell-based.
Data set [6] in a line: Plasma protein binding in rat. Type of data set: ADME, cell-free. Conditions: read-out: PPB (converted).
The nature of data set [7]: Intrinsic clearance in rat liver microsomes at 1 uM after 30 mins. In kind it is ADME, Microsome. Conditions: read-out: CLH.
Data set [8] can be described thus: Apparent permeability of the compound across pig LLC-PK1 cells. Type of data set: ADME, cell-based, Sus scrofa. In a few lines: (§1)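 Parental porcine proximal tubule LLC-PK1 cell line. Apparent permeability was measured, and the efflux ratio was derived from it.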
For another data set, the system named is Rattus norvegicus. Kind of data set: Lymphopenic activity in Lewis rat assessed as reduction in peripheral blood lymphocyte counts at 1 mg/kg, po measured 24 hrs post dosing relative to control. Type of data set: functional. Also noted: scale not given: the % may be the effect or the level left. The gist of the method: (§2)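 Female Lewis rats (N = 5/group) received a single oral dose of 1 mg/kg in 20% captisol, 1% HPMC, 1% pluronic F68, pH 2.1 with MSA. Peripheral lymphocyte count is given as percent-of-control reduction versus vehicle at 24 h. Total plasma drug concentration was measured at 24 h. Statistics used ANOVA/Dunnett versus vehicle.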

Data set [9] can be described thus: Solubility of the compound in simulated intestinal fluid at pH 6.8 after 2 to 3 days by HPLC analysis. In kind it is physicochemical.
The nature of data set [10]: Efflux ratio of permeability in pig LLC-PK1 cells. Type of data set: ADME, cell-based, Sus scrofa. The gist of the method: as §1
Data set [11] in a line: Plasma concentration in Lewis rat at 1 mg/kg, po measured 24 hrs post dosing. Set-up: dose 1 mg/kg, route oral. Conditions: Lewis, plasma. In kind it is ADME, organism-based. The gist of the method:
as §2

T2 sequence (Q99500 whole entry): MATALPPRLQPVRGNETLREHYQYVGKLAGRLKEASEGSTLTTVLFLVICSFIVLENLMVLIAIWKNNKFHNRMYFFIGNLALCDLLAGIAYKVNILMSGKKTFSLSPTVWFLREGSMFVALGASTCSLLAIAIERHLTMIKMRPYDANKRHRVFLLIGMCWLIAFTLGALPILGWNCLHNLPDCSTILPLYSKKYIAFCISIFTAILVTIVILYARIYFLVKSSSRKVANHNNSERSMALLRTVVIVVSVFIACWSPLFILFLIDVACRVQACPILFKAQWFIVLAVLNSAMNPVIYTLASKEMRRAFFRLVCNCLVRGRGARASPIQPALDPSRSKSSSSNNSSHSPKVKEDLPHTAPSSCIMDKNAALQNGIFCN
T1 sequence (P21453 whole entry): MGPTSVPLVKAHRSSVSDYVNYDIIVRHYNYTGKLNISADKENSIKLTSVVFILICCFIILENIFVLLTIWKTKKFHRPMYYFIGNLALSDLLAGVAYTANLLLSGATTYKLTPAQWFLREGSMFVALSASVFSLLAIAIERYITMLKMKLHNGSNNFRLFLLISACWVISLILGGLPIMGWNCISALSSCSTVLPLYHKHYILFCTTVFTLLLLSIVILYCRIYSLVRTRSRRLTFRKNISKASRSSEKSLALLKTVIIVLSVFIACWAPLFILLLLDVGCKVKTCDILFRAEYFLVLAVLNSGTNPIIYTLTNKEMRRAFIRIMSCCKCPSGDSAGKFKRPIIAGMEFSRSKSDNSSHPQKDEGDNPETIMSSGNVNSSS

For orientation: EC50 means the concentration that produces a half-maximal response. Take `Cn1cc(C(=O)Nc2ccc(-c3ccccc3)c(C(F)(F)F)c2)c(=O)c2cccc(C(=O)O)c21`: the Efficacy worked out at 103% in data set [1] and 11% in data set [4]. Besides, the EC50 was determined as 2000 nM in data set [2] and 1100 nM in data set [3].

For orientation: Papp means the rate of passage across a membrane or cell layer, normalised by area and donor concentration. A word on the solubility: it is the dissolved amount per volume that the medium holds. Usually efflux ratio stands for the permeability from basolateral to apical divided by that in the opposite direction, in the common usage. For the compound `Cn1cc(C(=O)Nc2ccc(-c3ccccc3)c(C(F)(F)F)c2)c(=O)c2ccc(CO)cc21`, the Efficacy in data set [1] stood at 125%. For the same compound, the Activity in data set [5] is less than 10%; in the data set on Rattus norvegicus it was -44%. Besides, the EC50 in [2] is 18 nM; in data set [3], more than 25000 nM. In data set [6], the fraction unbound is 0.076. The microsomal CLint at 1 µM in data set [7] is less than 14 µL/min/mg. Moreover, the Papp in data set [8] came out at 2.8 ×10⁻⁶ cm/s. The compound also registered a solubility in data set [9] of 27 µg/mL (≈ 59.7 µM). Also, in [10], the efflux ratio stood at 1. The compound further returned a concentration at 24 h in [11] of 65 ng/mL.

Consider `Cn1cc(C(=O)Nc2ccc(-c3ccccc3)c(C(F)(F)F)c2)c(=O)c2ccc(CCC(=O)O)cc21`, for which the Efficacy in data set [1] is 85%; in data set [4] it was 82%. In addition, the EC50 came out at 4 nM in data set [2] and 940 nM in data set [3]. For the same compound, in data set [6], the fraction unbound was 0.022. In data set [7], the microsomal CLint at 1 µM is less than 14 µL/min/mg. For the same compound, the apparent permeability coefficient (Papp) in [8] worked out at 1.6 ×10⁻⁶ cm/s. The Activity in the data set on Rattus norvegicus is on record as -25%. For the same compound, the solubility in [9] was 200 µg/mL (≈ 404 µM). Moreover, the efflux ratio in data set [10] amounted to 1. In data set [11], this compound returned a concentration at 24 h of 4 ng/mL.

In the case of `Cn1cc(C(=O)Nc2ccc(-c3ccccc3)c(C(F)(F)F)c2)c(=O)c2ccc(CC(=O)O)cc21`, the values for the Efficacy in data set [1] and in data set [4] were 138% and 28%, respectively. The figures for the EC50 in [2] and in data set [3] were 180 nM and 1600 nM, respectively.

Take `Cn1cc(C(=O)Nc2ccc(-c3ccccc3)c(C(F)(F)F)c2)c(=O)c2cc(CO)ccc21`: the Efficacy in data set [1] was 46%. In addition, the Activity in data set [5] was less than 10%. The EC50 in data set [2] is 700 nM; in [3], more than 25000 nM.

With `Cn1cc(C(=O)Nc2ccc(-c3ccccc3)c(C(F)(F)F)c2)c(=O)c2ccc(CCCO)cc21`, the Efficacy in data set [1] was found to be 118%. For the same compound, in data set [5], the Activity is less than 10%. In addition, the EC50 is 15 nM in data set [2] and more than 25000 nM in data set [3].

Consider `Cn1cc(C(=O)Nc2ccc(-c3ccccc3)c(C(F)(F)F)c2)c(=O)c2cccc(CCO)c21`, for which the Efficacy in data set [1] came out at 106%. Besides, the Activity in [5] is less than 10%. The EC50 in data set [2] is 390 nM; in data set [3], more than 25000 nM.

Regarding `Cn1cc(C(=O)Nc2ccc(-c3ccccc3)c(C(F)(F)F)c2)c(=O)c2ccc(CCO)cc21`, the Efficacy in [1] amounted to 118%. Moreover, the Activity was less than 10% in data set [5] and -48% in the data set on Rattus norvegicus. Also, the EC50 is 8 nM in data set [2] and more than 25000 nM in [3]. In addition, in data set [6], the fraction unbound was 0.073. In addition, the microsomal CLint at 1 µM in data set [7] was less than 14 µL/min/mg. For the same compound, the Papp in data set [8] stood at 2.2 ×10⁻⁶ cm/s. Moreover, the concentration in solution in data set [9] (solubility) came to 6 µg/mL (≈ 12.9 µM). Besides, the efflux ratio in data set [10] amounted to 1. Also, the concentration at 24 h in [11] amounted to 27 ng/mL.

For `Cn1cc(C(=O)Nc2ccc(-c3ccccc3)c(C(F)(F)F)c2)c(=O)c2ccccc21`, in [1], the Efficacy was found to be 105%.
